ChEMBL document CHEMBL1137681, “Design, synthesis and characterization of N9/N7-substituted 6-aminopurines as VEGF-R and EGF-R inhibitors” (Eur J Med Chem, 2009)
Values belong to the compound of their own block, whether it stands above or below them. Calls of active or inactive are those of the source. The calls are words filed in the database; no cut-off is given here.

Columns and labels:
[1] = target: Protein kinase C alpha type (Homo sapiens) (UniProt P17252); test: Inhibition of PKCalpha at 10 uM
[2] = target: Tyrosine-protein kinase Yes (Homo sapiens) (UniProt P07947); test: Inhibition of human YES1 at 10 uM
[3] = target: Cyclin-dependent kinase 2 (Homo sapiens) (UniProt P24941); test: Inhibition of CDK2/cyclin A at 10 uM
[4] = target: Serine/threonine-protein kinase Nek2 (Homo sapiens) (UniProt P51955); test: Inhibition of NEK2a at 10 uM
[5] = Inhibition of CK2 at 10 uM
[6] = target: Tyrosine-protein kinase CSK (Homo sapiens) (UniProt P41240); test: Inhibition of CSK at 10 uM
[7] = target: Calcium/calmodulin-dependent protein kinase kinase 2 (Homo sapiens) (UniProt Q96RR4); test: Inhibition of human CAMKKbeta at 10 uM
[8] = target: Serine/threonine-protein kinase pim-3 (Homo sapiens) (UniProt Q86V86); test: Inhibition of human PIM3 at 10 uM
[9] = target: Myosin light chain kinase, smooth muscle (Homo sapiens) (UniProt Q15746); test: Inhibition of smMLCK at 10 uM
[10] = target: Serine/threonine-protein kinase BRSK2 (Homo sapiens) (UniProt Q8IWQ3); test: Inhibition of human BRSK2 at 10 uM
[11] = target: Glycogen synthase kinase-3 beta (Homo sapiens) (UniProt P49841); test: Inhibition of GSK3-beta at 10 uM
[12] = target: Ephrin type-A receptor 2 (Homo sapiens) (UniProt P29317); test: Inhibition of human EPHA2 at 10 uM
[13] = target: Tyrosine-protein kinase SYK (Homo sapiens) (UniProt P43405); test: Inhibition of human SYK at 10 uM
[14] = target: Serine/threonine-protein kinase 26 (Homo sapiens) (UniProt Q9P289); test: Inhibition of human MST4 at 10 uM
[15] = target: Maternal embryonic leucine zipper kinase (Homo sapiens) (UniProt Q14680); test: Inhibition of human MELK at 10 uM
[16] = target: Dual specificity tyrosine-phosphorylation-regulated kinase 3 (Homo sapiens) (UniProt O43781); test: Inhibition of human DYRK3 at 10 uM
[17] = target: Ribosomal protein S6 kinase alpha-5 (Homo sapiens) (UniProt O75582); test: Inhibition of MSK1 at 10 uM
[18] = target: Mitogen-activated protein kinase 8 (Homo sapiens) (UniProt P45983); test: Inhibition of JNK1alpha1 at 10 uM
[19] = target: Mitogen-activated protein kinase 9 (Homo sapiens) (UniProt P45984); test: Inhibition of human JNK2 at 10 uM
[20] = target: Serine/threonine-protein kinase PAK 5 (Homo sapiens) (UniProt Q9P286); test: Inhibition of human PAK5 at 10 uM
[21] = target: Inhibitor of nuclear factor kappa-B kinase subunit beta (Homo sapiens) (UniProt O14920); test: Inhibition of IKKb at 10 uM
[22] = target: Ribosomal protein S6 kinase alpha-3 (Homo sapiens) (UniProt P51812); test: Inhibition of RSK2 at 10 uM
[23] = Inhibition of PKA at 10 uM
[24] = target: Dual specificity mitogen-activated protein kinase kinase 1 (Oryctolagus cuniculus) (UniProt P29678); test: Inhibition of rabbit MKK1 at 10 uM
[25] = test system: RAC-alpha serine/threonine-protein kinase (Homo sapiens), P31749 [S473D]; test: Inhibition of PKBalpha S473D mutant at 10 uM
[26] = target: Mitogen-activated protein kinase 13 (Homo sapiens) (UniProt O15264); test: Inhibition of SAPK4 at 10 uM
[27] = target: Dual specificity tyrosine-phosphorylation-regulated kinase 1A (Rattus norvegicus) (UniProt Q63470); test: Inhibition of rat DYRK1a at 10 uM
[28] = test system: Ribosomal protein S6 kinase beta-1 (Homo sapiens), P23443 [T412E]; test: Inhibition of S6K1 T412E mutant at 10 uM
[29] = target: Serine/threonine-protein kinase 3 (Homo sapiens) (UniProt Q13188); test: Inhibition of human MST2 at 10 uM
[30] = target: Proto-oncogene tyrosine-protein kinase LCK (Mus musculus) (UniProt P06240); test: Inhibition of mouse LCK at 10 uM
[31] = target: Casein kinase I isoform delta (Rattus norvegicus) (UniProt Q06486); test: Inhibition of rat CK1delta (1-294) at 10 uM
[32] = target: Ribosomal protein S6 kinase alpha-1 (Rattus norvegicus) (UniProt Q63531); test: Inhibition of rat MAPKAP-K1a at 10 uM
[33] = target: Rho-associated protein kinase 2 (Rattus norvegicus) (UniProt Q62868); test: Inhibition of rat ROCK2 at 10 uM
[34] = target: Mitogen-activated protein kinase 15 (Homo sapiens) (UniProt Q8TD08); test: Inhibition of ERK8 at 10 uM
[35] = target: Serine/threonine-protein kinase Chk2 (Homo sapiens) (UniProt O96017); test: Inhibition of CHK2 at 10 uM
[36] = target: Serine/threonine-protein kinase Nek7 (Homo sapiens) (UniProt Q8TDX7); test: Inhibition of NEK7 at 10 uM
[37] = test system: Serine/threonine-protein kinase Sgk1 (Homo sapiens), O00141 [S422D]; test: Inhibition of SGK1 S422D mutant at 10 uM
[38] = test system: Serine/threonine-protein kinase B-raf (Homo sapiens), P15056 [V600E]; test: Inhibition of BRAF V600E mutant up to 100 uM
[39] = target: MAP kinase-interacting serine/threonine-protein kinase 2 (Homo sapiens) (UniProt Q9HBH9); test: Inhibition of MNK2alpha at 10 uM
[40] = target: Mitogen-activated protein kinase 11 (Homo sapiens) (UniProt Q15759); test: Inhibition of SAPK2b at 10 uM
[41] = target: Aurora kinase B (Homo sapiens, UniProt Q96GD4); test: Inhibition of Aurora B up to 100 uM
Procedure, shortened: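 Buffer was HEPES-NaOH pH 7.5 with MgCl2, MnCl2, vanadate, DTT, PEG20000 and 1% DMSO. Run 80 min at 30 °C, quenched with 2% H3PO4, NaCl-washed, then scintillation-counted. IC50 fitted from 10 concentrations tested once each.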

[42] = target: Serine/threonine-protein kinase PAK 6 (Homo sapiens) (UniProt Q9NQU5); test: Inhibition of human PAK6 at 10 uM
[43] = target: Epidermal growth factor receptor (Homo sapiens, UniProt P00533); test: Inhibition of EGFR up to 100 uM
Procedure, shortened: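 Buffer: HEPES-NaOH pH 7.5, Mg2+/Mn2+, vanadate, DTT, PEG20000, 1% DMSO. Incubated 30 °C for 80 min, stopped with 2% H3PO4, washed, and scintillation-counted. IC50 from 10 concentrations in singlicate.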

[44] = target: Insulin receptor-related protein (Homo sapiens) (UniProt P14616); test: Inhibition of IRR at 10 uM

Chain of Ribosomal protein S6 kinase alpha-5 (Homo sapiens) (O75582 whole entry, looked up): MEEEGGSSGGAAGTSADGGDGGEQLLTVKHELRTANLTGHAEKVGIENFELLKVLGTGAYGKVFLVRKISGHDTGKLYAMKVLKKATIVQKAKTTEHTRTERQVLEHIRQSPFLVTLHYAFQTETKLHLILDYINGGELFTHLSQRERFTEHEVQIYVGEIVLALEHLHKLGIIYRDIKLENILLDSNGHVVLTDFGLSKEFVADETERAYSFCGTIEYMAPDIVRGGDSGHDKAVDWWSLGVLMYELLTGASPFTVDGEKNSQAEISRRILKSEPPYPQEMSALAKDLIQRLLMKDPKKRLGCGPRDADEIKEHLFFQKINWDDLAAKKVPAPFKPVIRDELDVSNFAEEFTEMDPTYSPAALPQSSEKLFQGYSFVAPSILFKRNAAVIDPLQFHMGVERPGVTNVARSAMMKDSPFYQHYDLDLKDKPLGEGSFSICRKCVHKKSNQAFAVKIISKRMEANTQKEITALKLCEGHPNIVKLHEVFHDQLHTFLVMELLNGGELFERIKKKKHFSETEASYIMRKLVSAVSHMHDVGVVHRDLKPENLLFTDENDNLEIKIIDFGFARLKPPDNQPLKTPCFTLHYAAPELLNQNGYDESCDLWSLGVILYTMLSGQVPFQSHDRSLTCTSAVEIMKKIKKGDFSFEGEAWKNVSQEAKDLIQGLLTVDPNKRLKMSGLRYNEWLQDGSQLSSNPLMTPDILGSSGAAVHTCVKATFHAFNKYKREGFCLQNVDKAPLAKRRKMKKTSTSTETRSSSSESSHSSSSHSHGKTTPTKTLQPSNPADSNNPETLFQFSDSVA
Chain of Ephrin type-A receptor 2 (Homo sapiens) (P29317 whole entry): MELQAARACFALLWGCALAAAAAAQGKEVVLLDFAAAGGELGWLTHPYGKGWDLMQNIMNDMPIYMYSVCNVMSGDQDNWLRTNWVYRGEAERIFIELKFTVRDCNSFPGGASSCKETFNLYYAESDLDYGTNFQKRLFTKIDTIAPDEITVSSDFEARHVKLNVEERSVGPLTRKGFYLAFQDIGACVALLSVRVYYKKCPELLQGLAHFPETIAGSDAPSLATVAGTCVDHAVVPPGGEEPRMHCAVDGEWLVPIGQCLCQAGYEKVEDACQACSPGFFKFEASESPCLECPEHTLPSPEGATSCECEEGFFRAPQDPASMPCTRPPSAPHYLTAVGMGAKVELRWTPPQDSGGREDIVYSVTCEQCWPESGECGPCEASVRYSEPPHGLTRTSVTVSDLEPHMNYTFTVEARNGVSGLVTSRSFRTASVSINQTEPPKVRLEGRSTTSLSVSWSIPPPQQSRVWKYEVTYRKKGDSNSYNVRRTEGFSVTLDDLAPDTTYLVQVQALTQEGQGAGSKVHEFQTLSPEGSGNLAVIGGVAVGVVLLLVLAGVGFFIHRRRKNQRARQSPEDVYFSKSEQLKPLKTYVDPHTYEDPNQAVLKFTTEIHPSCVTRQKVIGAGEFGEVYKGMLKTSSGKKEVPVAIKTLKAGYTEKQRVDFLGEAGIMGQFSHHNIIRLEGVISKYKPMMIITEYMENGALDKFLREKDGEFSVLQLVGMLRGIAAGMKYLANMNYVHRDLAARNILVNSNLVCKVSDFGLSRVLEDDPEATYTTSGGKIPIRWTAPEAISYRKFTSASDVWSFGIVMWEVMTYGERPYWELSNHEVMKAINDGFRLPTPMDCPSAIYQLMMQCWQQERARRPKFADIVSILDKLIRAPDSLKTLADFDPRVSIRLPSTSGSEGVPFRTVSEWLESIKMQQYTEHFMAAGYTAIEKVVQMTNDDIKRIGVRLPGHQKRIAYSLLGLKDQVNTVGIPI
Chain of Serine/threonine-protein kinase B-raf (Homo sapiens), P15056 [V600E] (P15056 whole entry V600E): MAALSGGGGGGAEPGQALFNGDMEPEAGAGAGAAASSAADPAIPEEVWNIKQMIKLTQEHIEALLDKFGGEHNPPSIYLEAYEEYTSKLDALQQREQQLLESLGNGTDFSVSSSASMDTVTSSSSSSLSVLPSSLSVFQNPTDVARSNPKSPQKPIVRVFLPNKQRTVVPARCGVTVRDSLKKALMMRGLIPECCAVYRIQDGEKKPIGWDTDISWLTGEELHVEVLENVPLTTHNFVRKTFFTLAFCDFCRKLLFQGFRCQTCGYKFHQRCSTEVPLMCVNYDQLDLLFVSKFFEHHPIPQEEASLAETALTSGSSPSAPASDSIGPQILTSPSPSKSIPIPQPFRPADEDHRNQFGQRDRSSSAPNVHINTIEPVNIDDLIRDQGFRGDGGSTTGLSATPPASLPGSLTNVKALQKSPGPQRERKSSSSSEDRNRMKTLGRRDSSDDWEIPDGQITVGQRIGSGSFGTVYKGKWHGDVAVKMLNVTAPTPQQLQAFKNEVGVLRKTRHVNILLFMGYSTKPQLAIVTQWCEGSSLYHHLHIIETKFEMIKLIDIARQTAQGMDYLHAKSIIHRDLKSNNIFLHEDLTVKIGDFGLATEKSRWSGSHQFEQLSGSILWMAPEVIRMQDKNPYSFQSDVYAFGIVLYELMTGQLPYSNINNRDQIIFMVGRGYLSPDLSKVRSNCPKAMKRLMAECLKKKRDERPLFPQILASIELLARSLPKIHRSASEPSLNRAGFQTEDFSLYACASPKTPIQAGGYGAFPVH
Chain of MAP kinase-interacting serine/threonine-protein kinase 2 (Homo sapiens) (Q9HBH9 whole entry, looked up): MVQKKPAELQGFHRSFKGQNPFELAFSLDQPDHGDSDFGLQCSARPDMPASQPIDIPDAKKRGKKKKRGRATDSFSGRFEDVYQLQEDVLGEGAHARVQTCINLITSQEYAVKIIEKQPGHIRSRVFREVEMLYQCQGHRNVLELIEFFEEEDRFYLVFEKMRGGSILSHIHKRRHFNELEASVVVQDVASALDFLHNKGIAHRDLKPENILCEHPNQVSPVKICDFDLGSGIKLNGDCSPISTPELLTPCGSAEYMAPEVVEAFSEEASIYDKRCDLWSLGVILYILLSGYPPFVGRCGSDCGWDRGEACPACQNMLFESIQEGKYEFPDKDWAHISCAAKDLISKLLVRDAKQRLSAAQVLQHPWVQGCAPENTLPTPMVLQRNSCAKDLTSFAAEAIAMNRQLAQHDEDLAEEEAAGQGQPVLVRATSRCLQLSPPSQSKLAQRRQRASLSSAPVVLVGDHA
Chain of Dual specificity mitogen-activated protein kinase kinase 1 (Oryctolagus cuniculus) (P29678 whole entry): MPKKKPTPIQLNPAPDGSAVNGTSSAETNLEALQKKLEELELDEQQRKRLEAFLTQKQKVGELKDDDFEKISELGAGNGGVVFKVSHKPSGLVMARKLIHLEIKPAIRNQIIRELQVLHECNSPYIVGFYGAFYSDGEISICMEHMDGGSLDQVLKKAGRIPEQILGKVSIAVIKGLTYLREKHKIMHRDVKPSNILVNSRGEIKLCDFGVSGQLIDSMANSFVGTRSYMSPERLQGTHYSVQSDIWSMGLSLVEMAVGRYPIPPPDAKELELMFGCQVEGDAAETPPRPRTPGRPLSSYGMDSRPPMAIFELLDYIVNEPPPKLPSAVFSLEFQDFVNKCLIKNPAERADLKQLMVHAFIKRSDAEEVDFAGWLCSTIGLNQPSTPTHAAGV
Chain of RAC-alpha serine/threonine-protein kinase (Homo sapiens), P31749 [S473D] (P31749 whole entry S473D): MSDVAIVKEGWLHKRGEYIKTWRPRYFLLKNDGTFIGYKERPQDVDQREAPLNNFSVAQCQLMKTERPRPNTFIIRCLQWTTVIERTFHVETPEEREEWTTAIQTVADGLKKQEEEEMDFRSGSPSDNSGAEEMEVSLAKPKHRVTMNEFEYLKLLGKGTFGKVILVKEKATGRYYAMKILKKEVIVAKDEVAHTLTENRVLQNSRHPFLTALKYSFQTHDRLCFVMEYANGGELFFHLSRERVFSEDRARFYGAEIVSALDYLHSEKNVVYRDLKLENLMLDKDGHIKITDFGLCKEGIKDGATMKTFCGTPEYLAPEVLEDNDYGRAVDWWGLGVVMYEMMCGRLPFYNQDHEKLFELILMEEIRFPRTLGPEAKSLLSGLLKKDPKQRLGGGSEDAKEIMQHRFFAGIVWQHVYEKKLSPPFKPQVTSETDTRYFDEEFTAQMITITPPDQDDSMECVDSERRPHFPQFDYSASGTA
Chain of Mitogen-activated protein kinase 9 (Homo sapiens) (P45984 whole entry, looked up): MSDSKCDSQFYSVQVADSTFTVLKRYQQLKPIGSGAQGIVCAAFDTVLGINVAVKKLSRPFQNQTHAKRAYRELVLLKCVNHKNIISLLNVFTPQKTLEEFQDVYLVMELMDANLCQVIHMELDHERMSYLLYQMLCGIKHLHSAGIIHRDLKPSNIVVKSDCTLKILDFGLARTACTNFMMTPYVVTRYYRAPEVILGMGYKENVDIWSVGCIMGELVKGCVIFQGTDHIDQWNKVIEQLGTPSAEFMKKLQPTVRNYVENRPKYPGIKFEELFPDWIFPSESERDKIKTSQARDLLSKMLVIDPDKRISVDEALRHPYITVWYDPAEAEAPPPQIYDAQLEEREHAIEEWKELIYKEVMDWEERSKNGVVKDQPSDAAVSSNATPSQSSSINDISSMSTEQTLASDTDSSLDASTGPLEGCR

inhibition [1]: inactive
inhibition [2]: inactive
inhibition [3]: inactive
inhibition [4]: inactive
inhibition [5]: inactive
inhibition [6]: inactive
inhibition [7]: inactive
inhibition [8]: inactive
inhibition [9]: inactive
inhibition [10]: inactive
inhibition [11]: inactive
inhibition [12]: inactive
inhibition [13]: inactive
inhibition [14]: inactive
inhibition [15]: inactive
inhibition [16]: inactive
inhibition [17]: inactive
inhibition [18]: inactive
inhibition [19]: inactive
inhibition [20]: inactive
inhibition [21]: inactive
inhibition [22]: inactive
inhibition [23]: inactive
inhibition [24]: inactive
inhibition [25]: inactive
inhibition [26]: inactive
inhibition [27]: inactive
inhibition [28]: inactive
inhibition [29]: inactive
inhibition [30]: inactive
inhibition [31]: inactive
inhibition [32]: inactive
inhibition [33]: inactive
inhibition [35]: inactive
inhibition [36]: inactive
inhibition [37]: inactive
inhibition [38]: inactive
inhibition [39]: inactive
inhibition [40]: inactive
inhibition [41]: inactive
inhibition [42]: inactive
Structure (SMILES): Nc1ncnc2ncn(CC(=O)c3c[nH]c4ccccc34)c12
inhibition [34]: inactive

inhibition [43]: inactive
Structure (SMILES): Nc1ncnc2ncn(CC(=O)c3ccccc3)c12

inhibition [44]: 51%
Structure (SMILES): Nc1ncnc2c1ncn2CC(=O)c1c[nH]c2ccccc12
